Screening results deposited in PubChem by The Scripps Research Institute Molecular Screening Center.
M5 PAM – positive allosteric modulators of human muscarinic M5 receptor; CHO-K1 hM5, Fluo-8 calcium, ACh EC20 PAM; 0% = ACh EC20, 100% = ACh EC100; activation, % at 3 µM; 360,000 compounds, 0.3% hits; AID 624038;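 active means activation above the run cutoff, the mean activation of all test compounds plus 3 SD, cut at about 18% in these data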
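Assay system – human M5 receptor in CHO-K1 cells · Read-out – % activation, ACh-normalized · Technique – Fluo-8 calcium fluorescence · Dosing – single-point, 3 µM nominal · Incubation – Fluo-8 loading 80 min at 37 °C plus 30 min room temperature · Repeats – singlicate, one well per test compound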
CHRM4 antagonist – blocks acetylcholine activation of human M4 receptor | CHO-hM4 cells, ACh EC80, Fluo-8 calcium fluorescence | inhibition, % at 3 µM | AID 624125 | P08173 | 360,000 compounds, 0.73% hits;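 active means inhibition above its plate's cutoff, the mean inhibition of sample wells plus 3 SD, cut at about 27% in these data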;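 further: 0% = acetylcholine EC80 with DMSO and 100% = DMSO without agonist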
Target sequence (P08173 whole entry, looked up): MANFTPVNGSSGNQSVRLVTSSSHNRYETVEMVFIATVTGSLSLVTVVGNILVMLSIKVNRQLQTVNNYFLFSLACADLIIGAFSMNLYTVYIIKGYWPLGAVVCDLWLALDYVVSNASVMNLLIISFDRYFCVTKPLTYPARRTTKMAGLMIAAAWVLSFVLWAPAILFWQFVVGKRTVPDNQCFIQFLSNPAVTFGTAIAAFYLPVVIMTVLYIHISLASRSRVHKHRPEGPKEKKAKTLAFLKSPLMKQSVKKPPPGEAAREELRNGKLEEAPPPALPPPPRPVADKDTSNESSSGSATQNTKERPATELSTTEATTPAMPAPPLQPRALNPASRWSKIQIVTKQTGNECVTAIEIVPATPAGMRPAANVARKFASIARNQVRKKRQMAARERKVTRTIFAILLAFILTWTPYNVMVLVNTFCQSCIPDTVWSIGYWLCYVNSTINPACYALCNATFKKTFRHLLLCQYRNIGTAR
CHRM4 agonist – CHRM4 agonism in calcium assay; P08173; CHO-K1 hM4/Gqi5, Fluo-8 calcium fluorescence; vehicle 0%, full acetylcholine response 100%; activation, % at 3 µM; 360,000 compounds, 0.14% hits; AID 624127;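 active means activation above the run mean over all test wells plus 3 SD, cut at about 32% in these data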;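 further: peak over basal fluorescence ratio per well then scaled between controls; 0% = DMSO wells and 100% = acetylcholine at EC100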
M5 ag – CHRM5 agonism in calcium assay; CHO-K1 hM5 cells, Fluo-8 calcium fluorescence; 0% DMSO wells, 100% maximal acetylcholine response; activation, % at 3 µM; 360,000 compounds, 0.19% hits;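 active means activation above the run's mean over test compounds plus 3 SD, cut at about 23% in these data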;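 further: signal is peak over basal fluorescence ratio across the kinetic read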
M5 antag – blocks acetylcholine activation of human M5 receptor. AID 624040. P08912. inhibition, % at 3 µM. 360,000 compounds, 0.59% hits. CHO-hM5 cells, Fluo-8 calcium fluorescence, ACh EC80;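 active means inhibition above a per-plate cutoff, the mean of that plate's test compounds plus 3 SD, cut at about 27% in these data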;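 further: 0% = acetylcholine EC80 with DMSO and 100% = DMSO without agonist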
CHRM4 PAM – positive allosteric modulators of human muscarinic M4 receptor; CHO-K1 hM4/Gqi5, Fluo-8 calcium fluorescence, ACh EC20; 0% = ACh EC20, 100% = maximal ACh; activation, % at 3 µM; 360,000 compounds, 0.4% hits; AID 624126;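 active means activation above its plate's cutoff, the mean activation of sample wells plus 3 SD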
Numbers without * were called inactive. Hits are enriched below; roughly 1.8% of the tested compounds scored in any of these assays.

SMILES | M5 PAM | CHRM4 antagonist | CHRM4 agonist | M5 ag | M5 antag | CHRM4 PAM
CCC(C)n1c(=O)c(C(=O)Nc2ccccc2S(N)(=O)=O)c(O)c2ccccc21 (stereo not given) | 27* | -2 | 0 | -1 | -11 | 7
CC(C)(CC(=O)N1CCN(c2ccc(Cl)cc2)CC1)CC1=NS(=O)(=O)c2ccccc2N1 | -23 | 26* | 22 | 8 | 28* | -18
CC(C)Cn1c(N)c(C(=O)COC(=O)CCc2nc3ccccc3s2)c(=O)n(C)c1=O | -35 | 14 | 23 | 9 | 32* | -21
CC1(C)CN=C(NC2CCCCC2)S1 | -9 | 43* | 1 | -6 | 11 | -14
O=C(Cc1ccc(Cl)cc1Cl)OCC(=O)N1CCCCC1 | -5 | 1 | 2 | -4 | 24 | -6
O=C(COC(=O)/C=C/c1ccccc1)Nc1ccc2c(c1)OCCO2 | -3 | -19 | 0 | -1 | 7 | 27*
O=C(CNS(=O)(=O)c1ccc(F)cc1)N1CCN(c2ccccc2)CC1 | -4 | 27* | 2 | 2 | 6 | 2
COCCNC(=O)C1(C)CCCN(C(=O)c2ccc(C)c(F)c2)C1 (stereo not given) | -4 | -9 | 1 | 2 | 3 | 2
CCOC(=O)N1CCC(N(CCN(C)C)C(=S)Nc2ccccc2OCC)CC1 | 38* | 7 | 1 | -5 | 2 | -18
S=c1[nH]nc(CN2CCCC2)n1Cc1ccccc1 | -7 | 19 | 1 | -18 | 9 | -14
COc1ccc([C@@H]2[C@@H]3C(=O)N(C(C)(C)C)C(=O)[C@@H]3[C@]3(C)C(=O)N(c4cccc(Cl)c4)C(=O)N23)cc1 | 7 | 2 | 1 | 1 | 6 | 2
CC1CCC(NC(=O)CSc2nncn2C)CC1 (stereo not given) | 7 | 3 | 0 | 1 | 4 | 6
O=[N+]([O-])c1ccc(S(=O)(=O)Nc2ccncc2)cc1 | 4 | 2 | 1 | -1 | 2 | 0
CC1=CC2(O)OCCN(CCO)C2=CC1=O (stereo not given) | -12 | 3 | 0 | 1 | 28* | 9
Cc1cccc(NC(=O)CN(C)C(=O)c2ccc3ccccc3n2)c1C | 1 | -5 | 3 | -2 | -4 | 1
CC(C)[N+](C)(C)CC(O)CN(c1ccccc1)c1ccccc1 (stereo not given) | -35 | 17 | 0 | -17 | 27* | -22
Cc1ccccc1N1CCN(CCC(=O)Nc2ccc(F)cc2)CC1 | -6 | 4 | 3 | 0 | 2 | -4
CC(C)(C)c1ccc(C(=O)NCC(=O)NCC(C)(C)N2CCOCC2)cc1 | -1 | -1 | 1 | 0 | 9 | -3
COc1ccc(Br)cc1S(=O)(=O)NNC(=O)c1c(C)nc2ccccn12 | 9 | -9 | 8 | -2 | -3 | 3
ClC(Cl)(Cl)C1=NCc2nnn(Cc3ccccc3)c2N1 | -10 | 11 | 1 | 1 | 12 | 1
C[C@@H]1CN([C@H](C)CO)C(=O)CCCn2nncc2CO[C@H]1CN(C)Cc1ccc(Oc2ccccc2)cc1 | -4 | 37* | 1 | -4 | 3 | -13
CC(C)(C)OC(=O)NCCCCCNC(=O)c1[nH]cnc1C(=O)Nc1cc(Br)ccc1F | -1 | -22 | 1 | 2 | -8 | 9
COc1ccc(CNC(=O)CSc2nccn(-c3ccc(F)c(F)c3)c2=O)cc1 | -5 | -4 | 0 | 2 | 8 | -3
O=C1c2ccccc2C(=O)c2cc(N3CCCCC3)ccc21 | -13 | 2 | 11 | 72* | 34* | 3
O=c1[nH]c(-c2ccccc2)nc(CN2CCCCC2)c1O | 0 | -15 | 1 | 0 | -2 | 21*
SMILES | M5 PAM | CHRM4 antagonist | CHRM4 agonist | M5 ag | M5 antag | CHRM4 PAM
O=C(NCc1ccco1)c1cccc(NS(=O)(=O)c2cccc(F)c2)c1 | -3 | -5 | 0 | 0 | 3 | -9
COc1cc(C(=O)OCC(=O)Nc2ccc3c(c2)OC(F)(F)O3)ccc1OCc1c(C)noc1C | 32* | 6 | 1 | -4 | -3 | 7
COc1ccc([C@H]2CC(=O)C=C(c3ccc(C(F)(F)F)c(C(F)(F)F)c3)C2)cc1OC | 20* | -25 | 1 | -1 | -8 | 4
Nc1nc(N)nc(-c2cccc(Cl)c2)n1 | -1 | -6 | -1 | 0 | 4 | 6
Cc1ccc(S(=O)(=O)Nc2cccc3ncccc23)cc1 | -2 | -5 | 4 | -1 | -1 | 12
CC(CCCN(C)C)C(Cc1ccccc1)c1ccccc1 (stereo not given) | -35 | 29* | 10 | -18 | 31* | -17
CC(=O)Nc1ccc(N2C(=O)c3cccc4c(O)ccc(c34)C2=O)cc1 | -17 | 29* | 147* | 64* | 28* | -23
COC(=O)c1ccc2c(=O)n(Cc3ccc(C(=O)NC4CCCC4)cc3)c(=S)[nH]c2c1 | 3 | 1 | 2 | 2 | -2 | 21*
c1ccc(CCn2cnc3ccccc32)cc1 | 3 | -9 | 1 | -5 | -4 | 13
Cc1cccc(-n2c(-c3ccncc3)n[nH]c2=S)c1 | 3 | -5 | 0 | -1 | -4 | 17*
Cc1cccc2sc(N(CCCN(C)C)C(=O)c3ccc4ncsc4c3)nc12 | -2 | 30* | 11 | -6 | 11 | 34*
O=C(Nc1ccc(S(=O)(=O)Nc2ccccn2)cc1)C(F)(F)F | 10 | -2 | 1 | -2 | 5 | 10
CCC(c1nnnn1-c1ccc2c(c1)OCCO2)N1CCN(c2ccc(C(F)(F)F)cc2[N+](=O)[O-])CC1 (stereo not given) | -11 | 4 | 3 | 0 | 5 | -9
CC1(C)NC(=O)N(CC(=O)OCC(=O)c2ccc(F)cc2)C1=O | 8 | -8 | 2 | 2 | -3 | 11
O=C(OC1CC2CC1[C@H]1CCCCN1C2=O)N1CCN(S(=O)(=O)c2ccccc2)CC1 (stereo not given in full) | -4 | 4 | 0 | -1 | 7 | -2
COC(=O)C[C@@H]1CC[C@@H](NC(=O)Nc2cc(F)ccc2F)[C@@H](CO)O1 | 6 | 6 | 1 | 2 | -11 | -3
COc1cccc(Nc2nnc(SCC(=O)Nc3sccc3C(N)=O)s2)c1 | -24 | 29* | 19 | 3 | 9 | -45
CCN(CC)CCCN(C(=O)c1ccc(F)cc1)c1nc(-c2ccc(OC)cc2)cs1 | 1 | 46* | 16 | -14 | 4 | 59*
c1ccc(CNc2nc(-c3ccccn3)nc3ccccc23)cc1 | 2 | -7 | 9 | 2 | -7 | 10
